In ChEMBL document CHEMBL1143578, “From 1-acyl-beta-lactam human cytomegalovirus protease inhibitors to 1-benzyloxycarbonylazetidines with improved antiviral activity. A straightforward approach to convert covalent to noncovalent inhibitors” (J Med Chem, 2005):

Tests used:
[1] = test system: HEL; test: Minimum cytotoxic concentration required to cause a microscopically visible alteration of HEL fibroblast cell morphology; type: functional; conditions: Homo sapiens
Procedure, shortened: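 HEL cell morphology was examined under the microscope after compound exposure. MCC is the lowest concentration producing a detectable alteration in morphology.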

[2] = test system: HEL; test: Effective concentration required to reduce Varicella-Zoster virus OKA(TK) plaque formation after 5 days in HEL fibroblast cell line; type: functional, cell-based; conditions: Homo sapiens, 120 h
Procedure, shortened: (§1)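 Confluent HEL cells were inoculated with VZV at 20 PFU/well for 2 h. Residual virus was removed and varying compound concentrations were added in duplicate. Plaques were counted after 5 days. EC50 is the concentration halving plaque formation relative to untreated controls.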

[3] = test system: HEL; test: Effective concentration required to reduce Varicella-Zoster virus 07/1(TK-) plaque formation after 5 days in HEL fibroblast cell line; type: functional, cell-based; conditions: Homo sapiens, 120 h; procedure, shortened: as §1
[4] = test system: HEL; test: Cytotoxic concentration required to reduce HEL cell growth; type: functional; conditions: Homo sapiens
Procedure, shortened: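 HEL cells seeded at 5 × 10³ cells/well and allowed to proliferate 24 h, then exposed to a range of compound concentrations for 3 days at 37 °C. Cell number was counted with a Coulter counter. CC50 is the concentration giving 50% growth reduction versus untreated controls, read from plots of cell number (% of control) against concentration.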

[5] = test system: HEL; test: Effective concentration required to inhibit human cytomegalo virus AD-169 induced cytopathicity in HEL fibroblast cell line after 7 days of postinfection; type: functional, cell-based; conditions: 168 h
Procedure, shortened: (§2)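 Confluent HEL fibroblasts were infected with 100 PFU/well for 2 h, then residual virus was removed. Cells were incubated with a range of compound concentrations, in duplicate, for 7 days at 37 °C. Cells were ethanol-fixed and Giemsa-stained, and cytopathogenicity was scored microscopically. EC50 was read from plots of % cytopathogenicity against concentration.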

[6] = test system: HEL; test: Effective concentration required to inhibit human cytomegalo virus Davis induced cytopathicity in HEL fibroblast cell line after 7 days of postinfection; type: functional, cell-based; conditions: 168 h; procedure, shortened: as §2

Structure (SMILES)	MCC [1]	EC50 [2]	EC50 [3]	CC50 [4]	EC50 [5]	EC50 [6]
COC(=O)[C@@]1(Cc2ccccc2)CCN1C(=O)N[C@@H](C)c1ccccc1	> 50 µM	> 50 µM	> 50 µM	> 50 µM	> 20 µM	
C[C@H](NC(=O)N1C(=O)C[C@]1(Cc1ccccc1)C(=O)O)c1ccccc1	> 200 µM		111 µM			> 200 µM
C[C@@H](NC(=O)N1C(=O)C[C@@]1(Cc1ccccc1)C(=O)O)c1ccccc1	> 200 µM		151 µM			> 200 µM
CC(C)(C)OC(=O)C1(Cc2ccccc2)CCN1C(=O)OCc1ccccc1 (stereo not given)	5 µM	> 2 µM	> 2 µM		0.7 µM	0.6 µM
C[C@H](NC(=O)N1C(=O)C[C@@]1(Cc1ccccc1)C(=O)OC(C)(C)C)c1ccccc1	200 µM	37 µM	20 µM			
Nc1nc2c(ncn2COCCO)c(=O)[nH]1 [ACYCLOVIR]	> 1200 µM	7.1 µM	111 µM	511 µM	17 µM	20 µM
O=C(OCc1ccccc1)N1CCC1(Cc1ccccc1)C(=O)NC1CCCCC1 (stereo not given)	≥ 16 µM	7.8 µM	5.1 µM	37 µM	5.9 µM	3.2 µM
C[C@H](NC(=O)C1(Cc2ccccc2)CCN1C(=O)OCc1ccccc1)C(N)=O (stereo not given in full)	≥ 400 µM	> 80 µM	> 80 µM	50 µM	39 µM	32 µM
O=C1C[C@H](Cc2ccccc2)N1C(=O)NCc1ccccc1				> 250 µM		
C[C@H](NC(=O)N1C(=O)C[C@@]1(Cc1ccccc1)C(=O)O)c1ccccc1	200 µM	> 200 µM	110 µM			
CC(C)(C)NC(=O)C1(Cc2ccccc2)CCN1C(=O)OCc1ccccc1 (stereo not given)	≥ 16 µM	> 3.2 µM	> 16 µM	36 µM	5.5 µM	4.4 µM
C[C@@H](NC(=O)N1C(=O)C[C@]1(Cc1ccccc1)C(=O)OC(C)(C)C)c1ccccc1	> 200 µM	> 50 µM	> 50 µM			
COC(=O)[C@@]1(Cc2ccccc2)CC(=O)N1C(=O)N[C@@H](C)c1ccccc1	> 50 µM	> 50 µM	> 50 µM	> 50 µM	> 50 µM	
COC(=O)[C@]1(Cc2ccccc2)CCN1C(=O)N[C@@H](C)c1ccccc1	> 50 µM	50 µM	50 µM	> 50 µM	> 20 µM	
COC(=O)[C@]1(Cc2ccccc2)CC(=O)N1C(=O)N[C@@H](C)c1ccccc1	> 50 µM	> 50 µM	> 50 µM	> 50 µM	> 50 µM	
COC(=O)N1CCC1(Cc1ccccc1)C(=O)N[C@@H](C)C(N)=O (stereo not given in full)	> 400 µM	> 400 µM	346 µM	> 200 µM	> 400 µM	> 400 µM
CC(C)(C)OC(=O)N1C(=O)CC1(Cc1ccccc1)C(=O)OC(C)(C)C (stereo not given)	> 200 µM				> 200 µM	> 200 µM
Nc1nc2c(ncn2COC(CO)CO)c(=O)[nH]1 [GANCICLOVIR]	> 1500 µM					
C[C@@H](NC(=O)N1C(=O)C[C@]1(Cc1ccccc1)C(=O)O)c1ccccc1	200 µM	> 200 µM	> 200 µM			
C[C@@H](NC(=O)N1CCC1(Cc1ccccc1)C(=O)OC(C)(C)C)c1ccccc1 (stereo not given in full)	400 µM	36 µM	25 µM	57 µM	40 µM	33 µM
CC(C)(C)OC(=O)C1(Cc2ccccc2)CC(=O)N1C(=O)OCc1ccccc1 (stereo not given)	50 µM	12 µM	8 µM			
CC(C)(C)OC(=O)[C@]1(Cc2ccccc2)CC(=O)N1C(=O)Nc1ccccc1	200 µM	33 µM	13 µM		50 µM	50 µM
O=c1[nH]c(=O)n([C@H]2C[C@H](O)[C@@H](CO)O2)cc1/C=C/Br [BRIVUDINE]	1200 µM		103 µM	249 µM	> 100 µM	> 100 µM
Nc1ccn(C[C@@H](CO)OCP(=O)(O)O)c(=O)n1 [CIDOFOVIR]	> 1400 µM				0.6 µM	1 µM
C[C@H](NC(=O)C1(Cc2ccccc2)CCN1C(=O)OCc1ccccc1)C(=O)O (stereo not given in full)	≥ 400 µM	> 80 µM	> 80 µM	124 µM	> 400 µM	> 80 µM
C[C@H](NC(=O)C1(Cc2ccccc2)CCN1C(=O)OCc1ccccc1)C(=O)OC(C)(C)C (stereo not given in full)	80 µM	16 µM	> 16 µM	33 µM	16 µM	4.4 µM
C[C@@H](NC(=O)N1C(=O)C[C@@]1(Cc1ccccc1)C(=O)OC(C)(C)C)c1ccccc1	200 µM	> 50 µM	23 µM			
C[C@H](NC(=O)N1C(=O)C[C@]1(Cc1ccccc1)C(=O)OC(C)(C)C)c1ccccc1	200 µM	> 50 µM	14 µM			
CNC(=O)[C@H](C)NC(=O)C1(Cc2ccccc2)CCN1C(=O)OCc1ccccc1 (stereo not given in full)	> 50 µM	> 50 µM	> 50 µM	> 50 µM	7.4 µM	5 µM
COC(=O)[C@H](C)NC(=O)C1(Cc2ccccc2)CCN1C(=O)OCc1ccccc1 (stereo not given in full)	400 µM	> 80 µM	> 80 µM	50 µM	> 80 µM	> 80 µM
